VIM-2 inh = inhibitors of Pseudomonas aeruginosa VIM-2 metallo-beta-lactamase | 0.89% of 290,000 active | inhibition, % at 5.6 µM | AID 1527 | purified VIM-2, nitrocefin hydrolysis, epi-absorbance fluorescence;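 active = inhibition above the mean of all tested compounds plus 3 SD, cutoff set per screening run, cut at about 7.5% in these data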;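 note: red hydrolysis product quenches plate fluorescence so inhibitors raise well fluorescence; 0% = enzyme with DMSO and 100% = DMSO without enzyme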
PvdQ acylase = P. aeruginosa PvdQ acylase inhibition | 0.063% of 340,000 active | purified PvdQ acylase, fluorescence plate reader | AID 488965 | inhibition, % at 10 µM; in the data active = inhibition above about 30%, passing the limit was not always enough;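 note: 0% = vehicle neutral wells and 100% = reference inhibitor wells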
Yeast superoxide = caloric restriction mimetics inhibiting age-related superoxide in yeast; S. cerevisiae aged cells, superoxide DHE fluorescence; hits give low values; superoxide response (% of plate mean), % at 10 µM; 0.18% of 330,000 active; AID 2690;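 active = superoxide response under a set limit, about three screen SD below normal, cut at about 65% in these data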;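 note: yeast aged for seven days with compound at 30 °C before DHE staining; 100% = average MFI of all compound-treated wells on the plate with controls excluded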
PHOSPHO1 inh = PHOSPHO1 (human) inhibition; Q8TCT1; recombinant PHOSPHO1, absorbance phosphatase assay; inhibition, % at 13.3 µM; 1.1% of 290,000 active; in the data active = inhibition above about 60%
Target sequence (Q8TCT1 whole entry, looked up): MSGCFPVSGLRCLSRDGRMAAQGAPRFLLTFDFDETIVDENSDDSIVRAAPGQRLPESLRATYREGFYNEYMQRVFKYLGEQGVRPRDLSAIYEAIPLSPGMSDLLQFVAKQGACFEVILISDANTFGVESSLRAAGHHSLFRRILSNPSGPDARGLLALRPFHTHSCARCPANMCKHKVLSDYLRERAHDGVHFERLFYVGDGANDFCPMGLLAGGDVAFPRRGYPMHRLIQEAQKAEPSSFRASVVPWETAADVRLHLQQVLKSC
IMP-1 inhibitor = blocks Pseudomonas aeruginosa IMP-1 metallo-beta-lactamase; purified IMP-1, nitrocefin hydrolysis, epi-absorbance fluorescence; inhibition, % at 5.6 µM; 0.45% of 290,000 active; AID 1556;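 active = inhibition above the mean plus 3 SD of all compounds in the same screening run, cut at about 4.5% in these data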;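 note: 0% = IMP-1 with DMSO and 100% = DMSO wells lacking enzyme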
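system = purified recombinant IMP-1 beta-lactamase | amount = 0.2 nM IMP-1, as dispensed | medium = HEPES buffer pH 7.1 with ZnSO4 and Brij 35 | times = 25 °C, 15 min preincubation, 25 min reaction | detection = plate fluorescence quenching by hydrolysis product, ex 480/em 530 nm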
Active calls of the source: *. Only some compounds are listed: those with a hit (about 2.2% of all), similar ones and a draw of the others.

`S=c1[nH]nc(-c2cc(-c3ccccc3)n[nH]2)n1/N=C/C(Br)=C/c1ccccc1` gave VIM-2 inh -2, Yeast superoxide 91, PHOSPHO1 inh 19 and IMP-1 inhibitor -3.
Screening CCN(C(=O)COC(=O)/C=C/c1ccco1)C1CCCCC1 returned PvdQ acylase -6 and Yeast superoxide 109.
O=C(c1ccco1)N1CCN(c2ccc([N+](=O)[O-])c(N3CCOCC3)c2)CC1 was read as VIM-2 inh -4, PvdQ acylase -4, Yeast superoxide 115, PHOSPHO1 inh 32 and IMP-1 inhibitor -4.
COc1ccc(OC)c(C2CC(=O)N3CN(c4ccccc4)CSC3=C2C#N)c1 (stereo not drawn) was read as VIM-2 inh -2, PvdQ acylase -17, Yeast superoxide 86, PHOSPHO1 inh 83* and IMP-1 inhibitor -2.
Screening COC(=O)[C@@H](NC(=O)c1ccc(OC2CCN(Cc3ccccn3)CC2)cc1)C(C)C returned VIM-2 inh 0, PvdQ acylase -16, Yeast superoxide 125, PHOSPHO1 inh 60* and IMP-1 inhibitor -1.
Cc1c(C(C)(C)C)c(C=S)n2ccccc12 was read as VIM-2 inh -1, PvdQ acylase -13, Yeast superoxide 107, PHOSPHO1 inh 93* and IMP-1 inhibitor 1.
For CC(=O)OCCn1c(C)[n+](CCOC(C)=O)c2cc(Cl)c(Cl)cc21 the results were VIM-2 inh 1, PvdQ acylase -5, Yeast superoxide 90, PHOSPHO1 inh 6 and IMP-1 inhibitor -1.
CC(=O)N1CCN(C(=O)c2ccc(OC3CCN(Cc4ccccn4)CC3)cc2)CC1 was read as VIM-2 inh 0, PvdQ acylase -2, Yeast superoxide 90, PHOSPHO1 inh 52 and IMP-1 inhibitor -5.
For Cc1cnc(N)c2c(=O)oc3ccccc3c12 the results were VIM-2 inh 8.4*, PvdQ acylase -11, Yeast superoxide 110, PHOSPHO1 inh 0 and IMP-1 inhibitor -4.
Cc1sc2nc(COC(=O)c3ccc(O)cc3)[nH]c(=O)c2c1C was read as VIM-2 inh -1, PvdQ acylase -4, Yeast superoxide 91, PHOSPHO1 inh 10 and IMP-1 inhibitor -2.
For CCn1c(SCC(=O)O)nnc1-c1ccc2[nH]c(C)c(C)c2c1 the results were VIM-2 inh -1, PvdQ acylase -9, Yeast superoxide 105, PHOSPHO1 inh -11 and IMP-1 inhibitor -4.
Cc1cc(Nc2ccc(F)cc2)n2nc(C)nc2n1 was read as VIM-2 inh 9.7*, PvdQ acylase -4, Yeast superoxide 86, PHOSPHO1 inh 1 and IMP-1 inhibitor 2.
`O=C(Nc1ccccc1Cl)c1cccc(NS(=O)(=O)c2ccccc2)c1` gave VIM-2 inh -1, PHOSPHO1 inh -20 and IMP-1 inhibitor -2.
CC(=O)Oc1cc2c(cc1Cl)C(c1cccs1)CC1(CC(C)(C)NC(=S)N1)O2 (stereo not drawn) was read as VIM-2 inh -4, PvdQ acylase -15, Yeast superoxide 114, PHOSPHO1 inh 1 and IMP-1 inhibitor -3.
Screening COCC(=O)N1CCCC(N(C)CCc2ccc(OC)c(OC)c2)C1 (stereo not drawn) returned VIM-2 inh -2, PvdQ acylase -4, Yeast superoxide 97, PHOSPHO1 inh 14 and IMP-1 inhibitor 8.0*.
For CCSc1nc2ccccc2c(=O)n1CCc1ccc(OC)c(OC)c1 the results were VIM-2 inh -2, PvdQ acylase -5, Yeast superoxide 105, PHOSPHO1 inh 20 and IMP-1 inhibitor -2.
`C/C(=N\NC(N)=S)c1ccc(-n2ccnc2)cc1` gave VIM-2 inh 10.0*, PvdQ acylase -10, Yeast superoxide 94, PHOSPHO1 inh 25 and IMP-1 inhibitor -2.
CC1CCCCN1CCNC(=O)C1CC(=O)N(c2ccc(F)c(Cl)c2)C1 (stereo not drawn) was read as VIM-2 inh -6, PvdQ acylase -16, Yeast superoxide 103, PHOSPHO1 inh -3 and IMP-1 inhibitor -3.
For O=C(C=Cc1ccco1)c1cc(Cl)ccc1O the results were PvdQ acylase 45*.
For O=C(CSc1nnc(-c2ccc(Cl)cc2Cl)n1C1CCCCC1)N1CCCC1 the results were VIM-2 inh -3, PvdQ acylase -3, Yeast superoxide 101, PHOSPHO1 inh 9 and IMP-1 inhibitor -5.
Screening CCOc1ccc(N2CC(C(=O)Nc3nnc(Cc4ccccc4)s3)CC2=O)cc1 (stereo not drawn) returned VIM-2 inh -1, PvdQ acylase -13, Yeast superoxide 111, PHOSPHO1 inh 13 and IMP-1 inhibitor -3.
`O=C(C=Cc1cccs1)c1ccc(Cl)s1` gave PvdQ acylase 4.
`C/C(=N\NC(=O)c1ccccc1)c1ccc(-n2ccnc2)cc1` gave VIM-2 inh 0, PvdQ acylase -3, Yeast superoxide 101, PHOSPHO1 inh -4 and IMP-1 inhibitor -2.
`Cc1cccc(N2CSC3=C(C#N)C(c4ccc(C)o4)CC(=O)N3C2)c1` (stereo not drawn) gave VIM-2 inh -1, Yeast superoxide 72, PHOSPHO1 inh 76* and IMP-1 inhibitor -2.
`O=c1oc2ccccc2c2c1cnc1ccccc12` gave PvdQ acylase -11 and Yeast superoxide 108.
Screening CCOc1cc(/C=N/NC(=O)c2cccnc2)ccc1OCC(=O)N1CCOCC1 returned VIM-2 inh 1, PvdQ acylase 10, Yeast superoxide 107, PHOSPHO1 inh -4 and IMP-1 inhibitor -2.
COc1ccc2c(CCNC(=O)Nc3ccccc3)c[nH]c2c1 was read as VIM-2 inh 1, PvdQ acylase 1, Yeast superoxide 104, PHOSPHO1 inh 63* and IMP-1 inhibitor 1.
For Cc1cc(O)ccc1Nc1nc2ccccc2nc1Nc1ccc(O)cc1C the results were VIM-2 inh 0, PvdQ acylase 4, Yeast superoxide 100, PHOSPHO1 inh 97* and IMP-1 inhibitor 1.
`CCC1=NN2C(=N)/C(=C\c3ccc(OCCOc4ccc(NC(C)=O)cc4)c(OC)c3)C(=O)N=C2S1` gave VIM-2 inh 10*, PvdQ acylase -9, Yeast superoxide 104, PHOSPHO1 inh 2 and IMP-1 inhibitor -3.
For CCN(CC)CCNC(=O)c1c(O)c2cccc3c2n(c1=O)CCC3 the results were VIM-2 inh 11*, PvdQ acylase -11, PHOSPHO1 inh 5 and IMP-1 inhibitor -6.
`COCCn1c(SCC(=O)NCC2CCCO2)nc2c(c1=O)SCC2` (stereo not drawn) gave VIM-2 inh 0, PvdQ acylase -10, Yeast superoxide 71, PHOSPHO1 inh 43 and IMP-1 inhibitor 1.
`COc1ccc(Cl)cc1Nc1cc(C)nc2nc(C)nn12` gave VIM-2 inh 10.0*, PvdQ acylase 7, Yeast superoxide 95, PHOSPHO1 inh -23 and IMP-1 inhibitor -3.
Screening Cc1[nH]c2ccc(-c3nnc(SCC(=O)c4ccc(F)cc4)o3)cc2c1C returned VIM-2 inh 0, PvdQ acylase -7, Yeast superoxide 125, PHOSPHO1 inh 87* and IMP-1 inhibitor 0.
For COc1ccc(OC)c(NS(=O)(=O)c2cc3c4c(c2)CCN4C(=O)CC3)c1 the results were PvdQ acylase -3.
